Test results from ChEMBL document CHEMBL1154352, “Toll-like receptor 7 selective synthetic oligoribonucleotide agonists: synthesis and structure-activity relationship studies” (J Med Chem, 2009).
The source made the active and inactive calls. No cut-off for these calls is given here.

Columns and labels:
PBMC [1] = assay: Immunomodulatory activity in human PBMC assessed as induction of IP10 after 24 hrs; type: functional, cell-based
Summary of the method: (§1)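 Human PBMCs plated at 5 × 10^6 cells/mL; compounds dissolved in PBS added at various concentrations, 37 °C for 24 h. Supernatant cytokines/chemokines quantified with human Luminex multiplex kit.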

PBMC [2] = assay: Immunomodulatory activity in human PBMC assessed as induction of IL12 after 24 hrs; type: functional, cell-based; summary of the method: as §1
PBMC [3] = assay: Immunomodulatory activity in human PBMC assessed as induction of IL1-beta after 24 hrs; type: functional, cell-based; summary of the method: as §1
Mus musculus [4] = assay: Immunomodulatory activity in wild-type C57BL/6 mouse assessed as induction of IL12 release at 10 mg/kg, sc after 2 hrs by ELISA; type: functional, organism-based; parameters: dose 10 mg/kg
Summary of the method: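 Female C57BL/6 wild-type mice, 5–8 weeks old, n=3; compounds given subcutaneously at 10 or 25 mg/kg. Retro-orbital blood at 2 h; serum cytokines by mouse Luminex multiplex or IL-12 ELISA.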

Mus musculus [5] = assay: Immunomodulatory activity in TLR9 knockout C57BL/6 mouse assessed as induction of IL12 release at 10 mg/kg, sc after 2 hrs by ELISA; type: functional, organism-based; parameters: dose 10 mg/kg
Summary of the method: (§2)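 Male 8-week-old TLR9-/-, TLR7-/- or MyD88-/- mice on C57BL/6 background, n=3; single subcutaneous 10 mg/kg dose. Blood collected 2 h later by retro-orbital bleeding; serum IL-12 by ELISA.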

Mus musculus [6] = assay: Immunomodulatory activity in TLR7 knockout C57BL/6 mouse assessed as induction of IL12 release at 10 mg/kg, sc after 2 hrs by ELISA; type: functional, organism-based; parameters: dose 10 mg/kg; summary of the method: as §2

Question: For `Nc1ccn([C@@H]2O[C@H](COP(=O)(S)O[C@H]3[C@@H](O)[C@H](n4cnc5c(N)ncnc54)O[C@@H]3CO)[C@@H](OP(=O)(S)OC[C@H]3O[C@@H](n4ccc(=O)[nH]c4=O)[C@H](O)[C@@H]3OP(=O)(S)OC[C@H]3O[C@@H](n4ccc5c(=O)[nH]c(N)nc54)[C@H](O)[C@@H]3OP(=O)(S)OC[C@H]3O[C@@H](n4ccc(N)nc4=O)[C@H](O)[C@@H]3OP(=O)(S)OC[C@H]3O[C@@H](n4ccc5c(=O)[nH]c(N)nc54)[C@H](O)[C@@H]3OP(=O)(S)OC[C@H]3O[C@@H](n4cnc5c(N)ncnc54)[C@H](O)[C@@H]3OP(=O)(S)OC[C@H]3O[C@@H](n4ccc5c(=O)[nH]c(N)nc54)[C@H](O)[C@@H]3OP(=O)(S)OC[C@H]3O[C@@H](n4ccc(N)nc4=O)[C@H](O)[C@@H]3OP(=O)(S)OC[C@H]3O[C@@H](n4ccc(=O)[nH]c4=O)[C@H](O)[C@@H]3OP(=O)(S)OC[C@H]3O[C@@H](n4ccc(=O)[nH]c4=O)[C@H](O)[C@@H]3OP(=O)(S)OCC(O)COP(=O)(S)O[C@H]3[C@@H](O)[C@H](n4ccc(=O)[nH]c4=O)O[C@@H]3COP(=O)(S)O[C@H]3[C@@H](O)[C@H](n4ccc(=O)[nH]c4=O)O[C@@H]3COP(=O)(S)O[C@H]3[C@@H](O)[C@H](n4ccc(N)nc4=O)O[C@@H]3COP(=O)(S)O[C@H]3[C@@H](O)[C@H](n4ccc5c(=O)[nH]c(N)nc54)O[C@@H]3COP(=O)(S)O[C@H]3[C@@H](O)[C@H](n4cnc5c(N)ncnc54)O[C@@H]3COP(=O)(S)O[C@H]3[C@@H](O)[C@H](n4ccc5c(=O)[nH]c(N)nc54)O[C@@H]3COP(=O)(S)O[C@H]3[C@@H](O)[C@H](n4ccc(N)nc4=O)O[C@@H]3COP(=O)(S)O[C@H]3[C@@H](O)[C@H](n4ccc5c(=O)[nH]c(N)nc54)O[C@@H]3COP(=O)(S)O[C@H]3[C@@H](O)[C@H](n4ccc(=O)[nH]c4=O)O[C@@H]3COP(=O)(S)O[C@H]3[C@@H](O)[C@H](n4ccc(N)nc4=O)O[C@@H]3COP(=O)(S)O[C@H]3[C@@H](O)[C@H](n4cnc5c(N)ncnc54)O[C@@H]3CO)[C@H]2O)c(=O)n1` (stereo partly specified), which Activity (PBMC [1]) is on record?
Answer: Dose-dependent effect

Question: What about the Activity (PBMC [2]) of the same compound?
Answer: Dose-dependent effect

Question: And the Activity (PBMC [3])?
Answer: Dose-dependent effect

Question: And the Activity (Mus musculus [4])?
Answer: Active

Question: And the Activity (Mus musculus [5])?
Answer: Active

Question: What about the Activity (Mus musculus [6]) of the same compound?
Answer: inactive
